Four compounds from paper PMC6563393 (Molecular Imaging, 2019) can be followed below.

A short description of data set [1]: Ex vivo biodistribution, H226 xenografts. The class given is in vivo, NSG mice. The conditions noted are these: female, NSG, mouse, H226 tumor (xenograft), iv, 740 kBq, total radioactivity. A digest of the protocol:
(§1)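 Female NSG mice (6–8 weeks) with subcutaneous xenografts got 740 kBq radiotracer in 200 µL iv. The radiotracer was reconstituted in saline with 5% DMSO and Tween 20, then diluted in saline. Mice were killed at 120 min (MDAMB231 also 60 min, plus a group coinjected with 50 µg unmodified peptide). Blood, tumour and tissues were weighed and gamma-counted with triplicate standards. %ID/g reported as mean ± SEM.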

The nature of data set [2]: Ex vivo biodistribution, normal tissues. The class given is in vivo, NSG mice. The following applies: at all the time points (10, 60, 120 minutes); blocking dose had minimal effect. A digest of the protocol: (§2)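 Female NSG mice (6–8 weeks) bearing subcutaneous CHO/hPD-L1 and parental CHO tumours received radiotracer iv in saline (from 5% DMSO/Tween 20 stock). For blocking, it was coinjected with 50 µg unmodified peptide. Mice were dissected at 10, 60 and 120 min (n = 4 per time point). Blood, tumours and tissues were weighed and gamma-counted with triplicate radioactive standards. Values are %ID/g, mean ± SEM, compared by unpaired two-tailed t test.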

Data set [3] can be described thus: Ex vivo biodistribution, SUM149 xenografts. The class given is in vivo, NSG mice. The conditions noted are these: female, NSG, mouse, SUM149 tumor (xenograft), iv, 740 kBq, total radioactivity. The method, boiled down:
as §1

Data set [4] is described as follows: Ex vivo biodistribution, MDAMB231 xenografts. In kind it is in vivo, NSG mice. The conditions noted are these: female, NSG, mouse, MDAMB231 tumor (xenograft), iv, 740 kBq, total radioactivity. A digest of the protocol:
as §1

Data set [5] in a line: Ex vivo biodistribution, hPD-L1 xenografts. The class given is in vivo, NSG mice. The following applies: female, NSG, mouse, hPD-L1 tumor (xenograft), iv, 740 kBq, total radioactivity. The method, boiled down:
as §2

For a further data set, the system named is hPD-L1 tumors. Description: Ex vivo biodistribution, hPD-L1 xenografts. In kind it is in vivo, NSG mice. The following applies: co-injected with 50 µg blocking dose of WL12. The method, boiled down:
as §2

Data set [6] deals with hPD-L1, CHO, MDAMB231, SUM149, H226, and H1155 cells. Description: [^18F]FPy-WL12 in vitro uptake assay. The conditions noted are these: blocking with 1 µM unmodified WL12; 1 hour at 37°C. In kind it is cell-based. The method, boiled down: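 Cells were lifted with non-enzymatic dissociation buffer. 1 × 10⁶ cells in PBS with 2 mM EDTA and 1% FBS were incubated with 1 µCi radiotracer for 1 h at 37°C, washed three times with cold PBS, and bound activity was gamma-counted. CHO-hPD-L1 cells were kept in F-12K/10% FBS with 2 mg/mL G418. SUM149 cells were grown in Ham's F-12/5% FBS with insulin and hydrocortisone. Runs were in triplicate, repeated three times.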

The target in data set [7] is recombinant human PD-L1(B7-H1)-His-tag protein (human) (UniProt Q9NZQ7). Description: AlphaScreen or HTRF.
In data set [8] the target is endogenous PD-L1 on MDAMB231 and H226 cells (human (endogenous in MDAMB231 and H226)) (UniProt Q9NZQ7).

A word on the tissue uptake: it is the share of the injected amount in each gram of the tissue. As usually defined, the IC50 is the concentration at which inhibition is half-maximal. As a reminder, the Ki is a measure of affinity in units of concentration, obtained from inhibition or displacement.

As for `CCCC[C@H]1C(=O)N(C)[C@@H](CCCC)C(=O)N[C@@H](CCCNC(=O)c2ccc(F)nc2)C(=O)N[C@H](C(=O)NCC(N)=O)CSCC(=O)N[C@@H](Cc2ccc(O)cc2)C(=O)N(C)[C@@H](C)C(=O)N[C@@H](CC(N)=O)C(=O)N2CCC[C@H]2C(=O)N[C@@H](Cc2c[nH]cn2)C(=O)N[C@@H](CC(C)C)C(=O)N2C[C@H](O)C[C@H]2C(=O)N[C@@H](Cc2c[nH]c3ccccc23)C(=O)N[C@@H](CO)C(=O)N[C@@H](Cc2cn(C)c3ccccc23)C(=O)N1C` [[^18F]FPy-WL12], the results for the tissue uptake at 2 h in [1], in data set [3] and in data set [4] were 2.77 ± 0.31 %ID/g, 1.43 ± 0.11 %ID/g and 2.15 ± 0.1 %ID/g, respectively. The “accumulation in liver and kidneys” value in [2] is recorded as “high”. Further, the tissue uptake at 1 h in [5] came to 7.16 ± 1.67 %ID/g. The “reduction in the uptake in hPD-L1 tumors by blocking dose” value in the data set with hPD-L1 tumors is 85%. The “[^18F]FPy-WL12 uptake in cells coincubated with unmodified WL12” value in data set [6] is “significantly reduced”.
As to “WL12, PD-L1-binding peptide (14-amino acid cyclic peptide)”, in data set [7], the half-maximal inhibitory concentration (IC50) turned out to be 0.0264 µM and the Ki is 0.0123 µM.
Regarding “[^18F]FPy-WL12, radiotracer (WL12 acylated with 6-[^18F]fluoronicotinate) (peptide)”, in data set [8], the tumor uptake in MDAMB231 xenografts at 120 minutes, ex vivo biodistribution was 2.15 %ID/g.
As for “^19FPy-WL12, nonradioactive analog of the radiotracer (WL12 acylated with 6-fluoronicotinate) (peptide)”, in [7], the IC50 amounted to 0.0317 µM and the Ki is 0.0148 µM.
